Results reported in ChEMBL document CHEMBL1150163, “Steroidal glycosides from the leaves of Cestrum nocturnum” (2002).
Converted amounts (≈) assume the structure as drawn.

Tested on: HSC-2
Test: Cytotoxicity against human HSC2 cells after 24 hrs by MTT assay
Assay type: functional
Settings: HSC-2, 24 h, read-out: LD50 (the source's name)
How it was run: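 HSC-2 oral squamous carcinoma cells grown as monolayers in DMEM with 10% heat-inactivated FBS, 37 °C, 5% CO2. Seeded at 6 × 10^3 cells/well, incubated 24 h, washed, then exposed to compounds for 24 h. MTT (0.2 mg/mL) for 4 h, DMSO lysis, absorbance at 540 nm. LD50 (50% reduction in viable cells) read from dose-response curve.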

Row | Compound | CC50 [µg/mL]
1 | CC(=O)C1=CC[C@H]2[C@@H]3CC=C4C[C@@H](O[C@@H]5O[C@H](CO)[C@H](O[C@@H]6O[C@H](CO)[C@@H](O)[C@H](O[C@@H]7OC[C@@H](O)[C@H](O)[C@H]7O)[C@H]6O[C@@H]6O[C@H](CO)[C@@H](O)[C@H](O[C@@H]7O[C@H](CO)[C@@H](O)[C@H](O)[C@H]7O)[C@H]6O)[C@H](O)[C@H]5O)[C@H](O)C[C@]4(C)[C@H]3CC[C@]12C | 192 (≈ 173 µM)
2 | CC(=O)[C@H]1[C@@H](OC(=O)CC[C@@H](C)CO[C@@H]2O[C@H](CO)[C@@H](O)[C@H](O)[C@H]2O)C[C@H]2[C@@H]3CC=C4C[C@@H](O[C@@H]5O[C@H](CO)[C@H](O[C@@H]6O[C@H](CO)[C@@H](O)[C@H](O[C@@H]7OC[C@@H](O)[C@H](O)[C@H]7O)[C@H]6O[C@@H]6O[C@H](CO)[C@@H](O)[C@H](O[C@@H]7O[C@H](CO)[C@@H](O)[C@H](O)[C@H]7O)[C@H]6O)[C@H](O)[C@H]5O)[C@H](O)C[C@]4(C)[C@H]3CC[C@@]21C | > 300
3 | C[C@@H]1CC[C@@]2(OC1)O[C@H]1C[C@H]3[C@@H]4CC=C5C[C@@H](O[C@@H]6O[C@H](CO)[C@H](O[C@@H]7O[C@H](CO)[C@@H](O)[C@H](O[C@@H]8OC[C@@H](O)[C@H](O)[C@H]8O)[C@H]7O[C@@H]7O[C@H](CO)[C@@H](O)[C@H](O[C@@H]8O[C@H](CO)[C@@H](O)[C@H](O)[C@H]8O)[C@H]7O)[C@H](O)[C@H]6O)[C@H](O)C[C@]5(C)[C@H]4CC[C@]3(C)[C@H]1[C@@H]2C | 2.7 (≈ 2.23 µM)
4 | C[C@@H]1C(=O)O[C@H]2C[C@H]3[C@@H]4CC=C5C[C@@H](O[C@@H]6O[C@H](CO)[C@H](O[C@@H]7O[C@H](CO)[C@@H](O)[C@H](O[C@@H]8OC[C@@H](O)[C@H](O)[C@H]8O)[C@H]7O[C@@H]7O[C@H](CO)[C@@H](O)[C@H](O[C@@H]8O[C@H](CO)[C@@H](O)[C@H](O)[C@H]8O)[C@H]7O)[C@H](O)[C@H]6O)[C@H](O)C[C@]5(C)[C@H]4CC[C@]3(C)[C@H]21 | > 300
5 | CO[C@]1(CC[C@@H](C)CO[C@@H]2O[C@H](CO)[C@@H](O)[C@H](O)[C@H]2O)O[C@H]2C[C@H]3[C@@H]4CC=C5C[C@@H](O[C@@H]6O[C@H](CO)[C@H](O[C@@H]7O[C@H](CO)[C@@H](O)[C@H](O[C@@H]8OC[C@@H](O)[C@H](O)[C@H]8O)[C@H]7O[C@@H]7O[C@H](CO)[C@@H](O)[C@H](O[C@@H]8O[C@H](CO)[C@@H](O)[C@H](O)[C@H]8O)[C@H]7O)[C@H](O)[C@H]6O)[C@H](O)C[C@]5(C)[C@H]4CC[C@]3(C)[C@H]2[C@@H]1C | 6.1 (≈ 4.34 µM)
6 | CC1=C(CC[C@@H](C)CO[C@@H]2O[C@H](CO)[C@@H](O)[C@H](O)[C@H]2O)O[C@H]2C[C@H]3[C@@H]4CC=C5C[C@@H](O[C@@H]6O[C@H](CO)[C@H](O[C@@H]7O[C@H](CO)[C@@H](O)[C@H](O[C@@H]8OC[C@@H](O)[C@H](O)[C@H]8O)[C@H]7O[C@@H]7O[C@H](CO)[C@@H](O)[C@H](O[C@@H]8O[C@H](CO)[C@@H](O)[C@H](O)[C@H]8O)[C@H]7O)[C@H](O)[C@H]6O)[C@H](O)C[C@]5(C)[C@H]4CC[C@]3(C)[C@@H]12 | > 300
7 | C/C(C(=O)CC[C@@H](C)CO[C@@H]1O[C@H](CO)[C@@H](O)[C@H](O)[C@H]1O)=C1/C(=O)C[C@H]2[C@@H]3CC=C4C[C@@H](O[C@@H]5O[C@H](CO)[C@H](O[C@@H]6O[C@H](CO)[C@@H](O)[C@H](O[C@@H]7OC[C@@H](O)[C@H](O)[C@H]7O)[C@H]6O[C@@H]6O[C@H](CO)[C@@H](O)[C@H](O[C@@H]7O[C@H](CO)[C@@H](O)[C@H](O)[C@H]7O)[C@H]6O)[C@H](O)[C@H]5O)[C@H](O)C[C@]4(C)[C@H]3CC[C@]12C | 281 (≈ 203 µM)
8 | C/C(C(=O)CC[C@@H](C)CO[C@@H]1O[C@H](CO)[C@@H](O)[C@H](O)[C@H]1O)=C1/C(=O)C[C@H]2[C@@H]3CC=C4C[C@@H](O[C@@H]5O[C@H](CO)[C@H](O[C@@H]6O[C@H](CO)[C@@H](O)[C@H](O[C@@H]7OC[C@@H](O)[C@H](O)[C@H]7O)[C@H]6O[C@@H]6O[C@H](CO)[C@@H](O)[C@H](O)[C@H]6O)[C@H](O)[C@H]5O)[C@H](O)C[C@]4(C)[C@H]3CC[C@]12C | > 300
9 | C[C@@H]1CC[C@@]2(OC1)O[C@H]1C[C@H]3[C@@H]4CC=C5C[C@@H](O[C@@H]6O[C@H](CO)[C@H](O[C@@H]7O[C@H](CO)[C@@H](O)[C@H](O[C@@H]8OC[C@@H](O)[C@H](O)[C@H]8O)[C@H]7O[C@@H]7O[C@H](CO)[C@@H](O)[C@H](O[C@@H]8O[C@H](CO)[C@@H](O)[C@H](O)[C@H]8O)[C@H]7O)[C@H](O)[C@H]6O)[C@H](O)C[C@]5(C)[C@H]4CC[C@]3(C)[C@@]1(O)[C@@H]2C | 4.4 (≈ 3.59 µM)
10 | C[C@H]1CO[C@]2(C[C@@H]1O[C@@H]1O[C@H](CO)[C@@H](O)[C@H](O)[C@H]1O)O[C@H]1C[C@H]3[C@@H]4CC=C5C[C@@H](O[C@@H]6O[C@H](CO)[C@H](O[C@@H]7O[C@H](CO)[C@@H](O)[C@H](O[C@@H]8OC[C@@H](O)[C@H](O)[C@H]8O)[C@H]7O[C@@H]7O[C@H](CO)[C@@H](O)[C@H](O[C@@H]8O[C@H](CO)[C@@H](O)[C@H](O)[C@H]8O)[C@H]7O)[C@H](O)[C@H]6O)[C@H](O)C[C@]5(C)[C@H]4CC[C@]3(C)[C@H]1[C@@H]2C | > 300
11 | COc1cccc2c1C(=O)c1c(O)c3c(c(O)c1C2=O)C[C@@](O)(C(=O)CO)C[C@@H]3O[C@H]1C[C@H](N)[C@H](O)[C@H](C)O1 [DOXORUBICIN] | 2.5 (≈ 4.6 µM)
